Bioassay records as filed in PubChem BioAssay.
FAS TE block: blocks the thioesterase domain of human fatty acid synthase | P49327 | AID 602261 | hit rate 0.67% among 360,000 | inhibition, % at 15 µM | recombinant FAS-TE, OMFH fluorogenic substrate, fluorescence endpoint;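 active = compounds whose normalised, plate-corrected inhibition of enzyme fluorescence in the single-dose primary screen is 50% or more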;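 also: 0% = DMSO with enzyme and 100% = substrate without enzyme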
ABCB6 inh 2: inhibitors of human ABC transporter ABCB6; Q9NP58; K562-ABCB6 porphyrin accumulation, flow cytometry, 1 h; active compounds read low; fluorescence ratio to DMSO, % at 10 µM; hit rate 0.19% among 360,000; AID 602162;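 active = fluorescence ratio to DMSO below 75%, the collection mean minus 3 SD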;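 also: signal is porphyrin accumulated inside mitochondria; 100% equals median channel fluorescence of DMSO control wells; lower ratio means ABCB6 inhibition with less porphyrin fluorescence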
iPSC survival up: hiPSC single-cell survival enhancement; hit rate 0.044% among 360,000; survival enhancement, % at 20 µM; ATPlite luminescence; 100% = ROCK inhibitor wells, 0% = DMSO; AID 602274; in the data active = survival enhancement above about 18%;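 also: cells exposed to compounds for 16 hours before the ATP read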
SENP1 FRET inh: blocks the human SENP1 SUMO protease catalytic domain; Q9P0U3; recombinant SENP1 catalytic domain, CyPet-SUMO1-YPet FRET cleavage; inhibition, % at 10 µM; hit rate 0.21% among 360,000; AID 624204;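 active = inhibition at least 30% at 10 µM, raw YFP signal under a set limit, fluorescence ratio 0.5 to 1.5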;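 also: 0% = enzyme with DMSO and 100% = no enzyme wells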
Target sequence (Q9P0U3 419-644 limits assumed): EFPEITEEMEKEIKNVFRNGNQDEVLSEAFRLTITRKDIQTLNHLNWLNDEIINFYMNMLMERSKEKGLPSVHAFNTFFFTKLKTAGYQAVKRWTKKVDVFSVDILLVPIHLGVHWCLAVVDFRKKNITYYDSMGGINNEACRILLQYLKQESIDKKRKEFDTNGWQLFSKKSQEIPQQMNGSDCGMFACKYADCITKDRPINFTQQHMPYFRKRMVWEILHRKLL
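Assay system: hSENP1 catalytic domain, recombinant. Amount: SENP1 enzyme, 20 pM final. Schedule: 50 min reaction, RT, dark. Technique: FRET, CFP and YFP emission. Control set: no-enzyme wells low, DMSO-plus-enzyme wells high control.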
ABCB6 blocker 1: human ABCB6 transporter inhibition. shares compounds with ABCB6 inh 2. K562-ABCB6 porphyrin accumulation, flow cytometry, 1 h; active compounds read low. ratio response (% of DMSO), % at 10 µM. 700 tested, under 10 active;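 active = repeat-averaged ratio response below 75% of DMSO, the collection mean minus 3 SD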;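 also: median porphyrin fluorescence at 575 nm with 488 nm excitation from mitochondria; lower ratio means less porphyrin signal so ABCB6 inhibition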
FAS-TE inh conf: FAS thioesterase (human) inhibition, confirmation; recombinant FAS-TE, OMFH fluorogenic substrate, fluorescence; shares compounds with FAS TE block; hit rate 45% among 2,300; inhibition, % at 15 µM;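 active = compounds inhibiting the enzyme by at least 50% at 15 µM in any one of the replicates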;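 also: 0% = enzyme with DMSO only and 100% = wells lacking enzyme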
* = called active by the depositor. In the library only some 1.1% were active in any assay of this set; here they are far more common.

SMILES	FAS TE block	ABCB6 inh 2	iPSC survival up	SENP1 FRET inh	others
CC1CCSP(=O)(Oc2ccccc2)O1 (stereo not drawn)	-4	99	0	2
O=[N+]([O-])c1ccc(NCc2ccc(Cl)cc2)c2ccncc12	73*	103	0	-45	FAS-TE inh conf=58*
CC(C)CCCn1c(O)c(/C=C2/C=CC=N2)c(=O)[nH]c1=O	-6	70*	1	-29	ABCB6 blocker 1=102
COc1ccc(C(C)=O)cc1Cc1c(O)[nH]c(=S)[nH]c1=O	-4	65*	0	2	ABCB6 blocker 1=102
CN(C)CCOC(=O)c1cn(Cc2ccccc2)c2ccccc12	-7	7.0*	-1	1	ABCB6 blocker 1=95
CCOC(=O)[C@]12Cc3cc(OC)ccc3[C@H]1N(C)C(=O)c1ccccc12	-6	97	0	1
O=c1[nH]c(=S)[nH]c(O)c1N=Nc1ccc2c(c1)OCO2	1	113	1	19
Cc1ccccc1N1C(=O)NC(=O)/C(=C/c2ccc(N3CCOCC3)o2)C1=O	-6	103	-1	-6
CCOP(=O)(OCC)c1cc(C)c(O)c(C(C)(C)C)c1	-6	101	0	3
O=C1NCN(c2ccccc2)C12CCN(C(c1cccs1)c1nnnn1-c1ccc3c(c1)OCCO3)CC2 (stereo not drawn)	62*	97	0	0	FAS-TE inh conf=22
CN1C2CCC1/C(=C/c1ccccn1)C(=O)/C2=C\c1ccccn1	-10	96	34*	3
CCOC(=O)[C@]12Cc3cc(OC)ccc3[C@H]1N(Cc1ccccc1)C(=O)c1cc(OC)ccc12	25	98	-1	-1
CN(C(=O)Cc1ccc(Cl)c(Cl)c1)C(CN1CCCC1)c1cccc(OCC(=O)O)c1 (stereo not drawn)	0	96	-1	1
O=[N+]([O-])c1cc([As](=O)(O)c2ccc(O)c([N+](=O)[O-])c2)ccc1O	-4	97	0	3
CC(C)(C)n1nnnc1C(c1cccc2ccccc12)N1CCC2(CC1)C(=O)NCN2c1ccccc1 (stereo not drawn)	77*	99	-1	-1	FAS-TE inh conf=19
C=C1C/C(=C/C)C(=O)O[C@@H]2CCN3CC=C(COC(=O)[C@]1(C)O)[C@H]23	-2	94	0	2
O=c1[nH]c2ccccc2n1C1CCN(C(c2cc3ccccc3o2)c2nnnn2Cc2ccccc2)CC1 (stereo not drawn)	61*	98	1	-8	FAS-TE inh conf=-2
CCOC(=O)[C@]12Cc3c(cc(OC)c(OC)c3OC)[C@H]1N(CCC(=O)OC)C(=O)c1ccccc12	14	102	-1	0
C=CCNC(=S)N1Cc2ccccc2-n2nncc2C1	-8	83	2	3
CC(Cc1ccccc1)NCCC(=O)NC(C)Cc1ccccc1 (stereo not drawn)	-4	98	-1	2
CCOC(=O)[C@]12Cc3cc4ccccc4cc3[C@H]1N(Cc1ccccc1)C(=O)c1cc(OC)ccc12	65*	93	-2	1	FAS-TE inh conf=20
N#CC1c2ccccc2-n2nncc2CN1S(=O)(=O)c1ccc(Cl)cc1 (stereo not drawn)	-12	104	0	0
COc1cccc2c1cc([N+](=O)[O-])c1c(C(=O)O)cc3c(c12)OCO3	-3	103	-2	-1
COc1ccc(-n2nnnc2C(c2ccccc2)N2CCC(n3c(=O)[nH]c4ccccc43)CC2)cc1 (stereo not drawn)	25	89	-1	2
O=c1[nH]c2ccccc2n1C1CCN(C(c2cccc3ccccc23)c2nnnn2Cc2ccccc2)CC1 (stereo not drawn)	80*	75	2	1	FAS-TE inh conf=28
SMILES	FAS TE block	ABCB6 inh 2	iPSC survival up	SENP1 FRET inh	others
C[C@@H]1CN([C@H](C)CO)C(=O)CCCn2nncc2CO[C@@H]1CN(C)C(=O)Oc1cccc2ccccc12	-7	96	2	-2
COc1cccc(C(c2nnnn2Cc2ccccc2)N2CCC(n3c(=O)[nH]c4ccccc43)CC2)c1OC (stereo not drawn)	20	74*	1	0	ABCB6 blocker 1=96
CSc1nc(N)c(N=Nc2ccc([As](=O)(O)O)cc2)c(=O)[nH]1	54*	97	-1	-5	FAS-TE inh conf=59*
CCOC(=O)[C@]12Cc3cc(Cl)ccc3[C@H]1N(C1CCCCC1)C(=O)c1ccccc12	77*	101	-2	-2	FAS-TE inh conf=71*
COC(=O)C1=C(c2ccc(C(C)=O)cc2)C[C@@H]2CC[C@H]1N2C(=O)NC1Cc2ccccc2C1	-7	100	6	0
COc1cccc(N2C(=O)CC(=O)NC2=O)c1	-7	71*	0	-8	ABCB6 blocker 1=102
CN1Cc2cnnn2-c2ccccc2C1C#N (stereo not drawn)	-10	96	40*	2
O=[N+]([O-])c1ccc(C(c2ccc([N+](=O)[O-])cc2)c2ccc([N+](=O)[O-])cc2)cc1	47	97	1	2
Cc1ccccc1-n1c(/C=C/c2ccccn2)nc2ccccc2c1=O	-2	99	0	2
O=C1NCN(c2ccccc2)C12CCN(C(c1ccnc3ccccc13)c1nnnn1Cc1ccccc1)CC2 (stereo not drawn)	7	91	-3	2
Cc1[nH]n(-c2ccccc2)c(=O)c1C(c1ccc([N+](=O)[O-])cc1)c1c(C)[nH]n(-c2ccccc2)c1=O	85*	99	-1	3	FAS-TE inh conf=79*
O=C1NCN(c2ccccc2)C12CCN(C(c1cccc3ccccc13)c1nnnn1Cc1ccccc1)CC2 (stereo not drawn)	79*	101	0	0	FAS-TE inh conf=4
Cc1cccc(C)c1-n1nnnc1C(c1ccccc1OC(F)(F)F)N1CCC(n2c(=O)[nH]c3ccccc32)CC1 (stereo not drawn)	54*	108	3	5	FAS-TE inh conf=22
Cc1cc(=O)oc2cc(OCC(=O)N3C[C@H]4C[C@@H](C3)c3cccc(=O)n3C4)c(Cl)cc12	8	99	-3	2
Cc1nonc1OCCNc1ccc([N+](=O)[O-])c2cccnc12	24	72*	-1	-30	ABCB6 blocker 1=112
C=C(C)[C@@]12OC3(c4ccccc4)O[C@@H]1C1[C@@H]4O[C@]4(CO)[C@@H](O)[C@]4(O)C(=O)C(C)=C[C@H]4[C@@]1(O3)[C@H](C)[C@H]2OC(=O)/C=C/C=C/c1ccccc1 (stereo partly drawn)	57*	102	42*	1
O=C1NCN(c2ccccc2)C12CCN(C(c1cc3ccccc3o1)c1nnnn1-c1ccc3c(c1)OCCO3)CC2 (stereo not drawn)	74*	98	6	0	FAS-TE inh conf=21
NCC(O)c1cc(O)c(O)cc1F (stereo not drawn)	-2	101	-1	-1
O=c1[nH]c(O)c(N=Nc2ccc(S(=O)(=O)N3CCOCC3)cc2)c(=O)[nH]1	-5	97	4	-10
COc1cccc(C(c2nnnn2-c2ccc3c(c2)OCCO3)N2CCC(n3c(=O)[nH]c4ccccc43)CC2)c1OC (stereo not drawn)	72*	98	2	2	FAS-TE inh conf=0
CC(C)CCOP(N)(=O)Oc1ccccc1Cl (stereo not drawn)	-7	98	3	3
